Screening data from PubChem BioAssay.
A selection: hits, their analogues and other compounds. The true share with any hit is near 4.2%.
XBP1 UPR activ: adaptive UPR (XBP1) activation; CHO-XBP1 luciferase reporter, IRE1-XBP1 UPR activation, luminescence; percent of tunicamycin response, DMSO as zero; activation, % at 20 µM; 330,000 compounds, 0.33% hits; AID 463104;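 active = versus positive control, 20 µM dose yields 30% or more activation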
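Material: CHO cell line with stable XBP1 luciferase reporter; schedule: 16-18 h cell attachment at 37 °C, then 6 h compound exposure; signal: glow luminescence from Steady-Glo reagent; medium: serum-containing F12 medium, 10% FBS; benchmarks: tunicamycin 10 µg/mL and vehicle-only wells; read-out: percent activation relative to tunicamycin reference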
Hep lipid drop: hepatic lipid droplet formation modulation; AML12 mouse hepatocytes, oleate lipid droplets, BODIPY imaging; AID 1656; inhibition, % at 6.5 µM; 240,000 compounds, 0.4% hits;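 active = lipid droplet intensity inhibited by at least 50%, with more than 500 cells counted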
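Material – mouse AML12 hepatocyte cell line, fixed after treatment · Compound dosing – one dose, 6.5 µM compound · Times – compound with oleate, overnight · Measured by – Image-based BODIPY and DAPI two-channel analysis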
TMEM16A inh: blocks the mouse calcium-activated chloride channel TMEM16A | Q8BHY3 | HEK293 TMEM16A/YFP iodide influx fluorescence, ionomycin | normalized B-score (activity score, 25-100; higher = stronger inhibition) at 10 µM | 310,000 compounds, 1.2% hits;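 active = ratio plate-corrected score three or more library SD toward inhibition, starting fluorescence score within five deviations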;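 note: score derived from kinetic fluorescence span divided by baseline fluorescence per well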
Target sequence (Q8BHY3 whole entry, looked up): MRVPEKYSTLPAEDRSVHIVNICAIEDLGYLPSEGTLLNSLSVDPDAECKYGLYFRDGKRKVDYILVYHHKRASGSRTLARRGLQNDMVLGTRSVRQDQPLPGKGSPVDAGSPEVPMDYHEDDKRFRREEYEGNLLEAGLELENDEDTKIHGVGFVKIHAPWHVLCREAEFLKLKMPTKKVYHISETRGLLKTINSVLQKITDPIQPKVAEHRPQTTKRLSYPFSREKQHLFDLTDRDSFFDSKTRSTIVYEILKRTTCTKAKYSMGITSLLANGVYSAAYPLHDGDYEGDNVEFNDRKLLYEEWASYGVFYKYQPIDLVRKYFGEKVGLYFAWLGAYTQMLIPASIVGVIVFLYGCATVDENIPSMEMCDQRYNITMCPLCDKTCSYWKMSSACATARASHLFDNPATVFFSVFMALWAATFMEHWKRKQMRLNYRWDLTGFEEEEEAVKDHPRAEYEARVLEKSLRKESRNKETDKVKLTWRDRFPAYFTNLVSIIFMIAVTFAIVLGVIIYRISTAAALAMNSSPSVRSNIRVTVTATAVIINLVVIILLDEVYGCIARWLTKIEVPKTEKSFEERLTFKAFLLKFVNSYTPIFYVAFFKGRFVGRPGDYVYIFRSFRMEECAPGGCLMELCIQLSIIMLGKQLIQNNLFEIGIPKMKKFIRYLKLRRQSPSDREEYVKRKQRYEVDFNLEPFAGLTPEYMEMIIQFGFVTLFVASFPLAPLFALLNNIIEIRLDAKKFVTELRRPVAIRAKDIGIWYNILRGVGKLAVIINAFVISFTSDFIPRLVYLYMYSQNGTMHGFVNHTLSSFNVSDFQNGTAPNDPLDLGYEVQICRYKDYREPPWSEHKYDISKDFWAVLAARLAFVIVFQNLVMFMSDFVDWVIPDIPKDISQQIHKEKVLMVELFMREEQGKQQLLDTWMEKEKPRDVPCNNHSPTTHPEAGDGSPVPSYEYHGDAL
ANO1 activ: activators or potentiators of mouse TMEM16A chloride channel; Q8BHY3; HEK293 TMEM16A/YFP-H148Q/I152L, iodide quench fluorescence; hits give low values; B-score at 10 µM; 340,000 compounds, 0.3% hits; AID 623877;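 active = fluorescence-ratio B-score plate-corrected deviation score at least 3 library SD below zero, with starting fluorescence score within 5 deviations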;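 note: channel opened by trigger with iodide after compound preincubation; score built on the fluorescence ratio of max minus min over baseline; more negative score means more quench and so TMEM16A activation or potentiation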
UPR CHOP act: activators of apoptotic arm of unfolded protein response (CHOP) | CHO-CHOP luciferase reporter, UPR activation, luminescence; percent of tunicamycin response over DMSO baseline | activation, % at 10 µM | 330,000 compounds, 0.34% hits | AID 449763;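 active = at 10 µM dose, activation of 40% or more, normalized to positive control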
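Test system: CHO CHOP reporter cells. Input: 500 CHO-CHOP cells per well. Medium: F12 with 10% FBS. Technique: luciferase luminescence. Measure: percent activation relative to tunicamycin control. Dosing: 10 µM compound, 0.5% DMSO. Timing: 16-18 h cell attachment, then 6 h compound exposure, 37 °C.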
CHOP inhibitor: blocks CHOP induction under ER stress. inhibition, % at 10 µM. 220,000 compounds, 3.8% hits. AID 2732. CHO-K1 CHOP-promoter luciferase, tunicamycin-induced, 15-18 h;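 active = compounds that reduced the stress-induced luciferase reporter signal by more than about 70% of percent inhibition, limit read from the data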
XBP1 UPR conf: confirmation of adaptive unfolded protein response (XBP1) activators; shares compounds with XBP1 UPR activ; CHO-XBP1 IRE1-XBP1 luciferase reporter, luminescence; activation, % at 20 µM; 1,000 compounds, 63% hits; AID 485299;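 active = reporter signal at least 30% of the positive control's activation in two or more of four replicate wells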
Each line names hits and unclear results; the compound was inactive in the other large screens (follow-up assays come after a bar, where shown).

COc1cc(/C=C/C(=O)Nc2ccc(S(=O)(=O)Nc3ncccn3)cc2)ccc1OCC#N	none (no result: XBP1 UPR activ, Hep lipid drop, TMEM16A inh, UPR CHOP act, CHOP inhibitor)
CCC1CN(S(=O)(=O)c2cc(-c3cc(C)no3)ccc2OC)c2cc(C)ccc2O1 (stereo not given)	none (no result: CHOP inhibitor)
COC(=O)[C@]1(Cc2ccccc2)N[C@H](CN(C)S(=O)(=O)c2ccc(-c3ccccc3)cc2)[C@@H]2C(=O)N(C)C(=O)[C@@H]21	none (no result: Hep lipid drop, TMEM16A inh, ANO1 activ, CHOP inhibitor)
Cc1ccc(NC(=O)CCC(=O)NNC(=S)Nc2ccc(F)cc2F)cc1C	none (no result: CHOP inhibitor)
Cc1ccc(NC(=O)c2nc[nH]c2C(=O)NCCCNC(=O)c2[nH]cnc2C(=O)Nc2ccc(C)cc2)cc1	XBP1 UPR activ 61 (no result: Hep lipid drop, TMEM16A inh, CHOP inhibitor) | XBP1 UPR conf 34
O=C(COc1ccc2c3c(c(=O)oc2c1)CCC3)Nc1ccc(CN2CCOCC2)cc1	none (no result: CHOP inhibitor)
CC1CCCC(C)N1C(=O)c1cccc2c1-c1ccccc1/C2=N/O (stereo not given)	none
COc1ccc(-c2nnc(SCC(=O)Nc3sc4c(c3C#N)CCCC4)n2-c2ccccc2)cc1	XBP1 UPR activ 35 | XBP1 UPR conf 61
CCCCNc1c(-c2ccc(-c3ccc(C(C)=O)cc3)c(OC)c2)nc2cc(C)ccn12	XBP1 UPR activ 40 (no result: Hep lipid drop, TMEM16A inh, CHOP inhibitor) | XBP1 UPR conf 38
CC(=O)c1cccc(Nc2nc(-c3cccc([N+](=O)[O-])c3)cs2)c1	XBP1 UPR activ 43 | XBP1 UPR conf 32
O=C(Nc1ccc([N+](=O)[O-])cc1)C(Cc1ccccc1)N1C(=O)c2cccc3cccc(c23)C1=O (stereo not given)	XBP1 UPR activ 42 | XBP1 UPR conf 46
CCn1nc(C)c(CNC(=O)CCc2nnc(-c3ccc(C(C)=O)s3)o2)c1C	none
CCCCCCCCCCOC(=O)Cn1c(COc2ccccc2OC)[n+](C)c2ccccc21	XBP1 UPR activ 77, TMEM16A inh 100, ANO1 activ -5.8 (no result: CHOP inhibitor) | XBP1 UPR conf 52
CCOc1ccc2oc(C(=O)OCC(=O)NCc3ccc(OC)cc3)c(C)c2c1	none (no result: Hep lipid drop, TMEM16A inh, CHOP inhibitor)
COc1ccc(-c2nn(C)c(=O)c3ccccc23)cc1NC(=O)Cn1nc(C)c2ccccc2c1=O	XBP1 UPR activ 56 | XBP1 UPR conf 82
COc1cc(/C=C/C(=O)c2ccccc2O)cc(OC)c1OC	XBP1 UPR activ 31 | XBP1 UPR conf inactive
COc1ccc(C(=O)CSc2nccn2C)c(OC)c1	none (no result: CHOP inhibitor)
CCOC(=S)SCC(=O)Nc1nc(-c2ccc(Br)cc2)cs1	XBP1 UPR activ 93, CHOP inhibitor 82 | XBP1 UPR conf 164
Cc1cc(C)n2nc(SC(C)C(=O)N3CC(C)OC(C)C3)nc2n1 (stereo not given)	none (no result: Hep lipid drop, TMEM16A inh, CHOP inhibitor)
CCCCC(=O)NC(=S)Nc1c(C)cc(Br)cc1C	none
C=CCOc1ccc(-c2nc3c(c(=O)[nH]c(=O)n3CCCC)n2C)cc1Br	XBP1 UPR activ 39 (no result: CHOP inhibitor) | XBP1 UPR conf inactive
Cc1cc(C(=O)NNC(=O)c2ccccc2[N+](=O)[O-])c(C)o1	XBP1 UPR activ 59 (no result: Hep lipid drop, TMEM16A inh, CHOP inhibitor) | XBP1 UPR conf inactive
FC(F)(F)c1nc2ccccc2n2c(-c3ccc(Cl)cc3)nnc12	XBP1 UPR activ 47 (no result: Hep lipid drop) | XBP1 UPR conf 54
O=S1(=O)N=C(c2ccccc2)C=C(c2ccccc2)N1	none (no result: Hep lipid drop, TMEM16A inh, CHOP inhibitor)
CC(=O)c1ccc(S(=O)(=O)Nc2cccc(-n3cnnn3)c2)cc1	none (no result: CHOP inhibitor)
COc1ccc(/C=N/Nc2nc(-c3cccnc3)nc3ccccc23)c(OC)c1	XBP1 UPR activ 37 | XBP1 UPR conf inactive
CCc1cc(-c2[nH]ncc2-c2nc3ccccc3n2C)c(O)cc1O	none
Cc1cc(SCC(=O)c2ccc(O)c(O)c2)n2nc(C)c(-c3ccccc3)c2n1	XBP1 UPR activ 101 | XBP1 UPR conf 58
C[C@@H]1C[C@H]2[C@@H]3CCC4=CC(=O)C=C[C@]4(C)[C@@]3(Cl)[C@@H](O)C[C@]2(C)[C@@]1(OC(=O)c1ccco1)C(=O)CCl	XBP1 UPR activ 79 (no result: Hep lipid drop, CHOP inhibitor) | XBP1 UPR conf 58
O=C(CSc1nc(-c2ccccc2)cc(C(F)(F)F)n1)NCc1ccco1	none
Cc1cccc(OCCC(=O)Nc2ccc(C)c(S(=O)(=O)N3CCOCC3)c2)c1	none (no result: Hep lipid drop, TMEM16A inh, ANO1 activ, CHOP inhibitor)
O=C(Nc1ccc(-n2nncc2-c2ccco2)cc1)c1cc2ccccc2oc1=O	XBP1 UPR activ 67 (no result: Hep lipid drop) | XBP1 UPR conf inactive
COc1ccc(N2CCN(Cc3nc(N)nc(Nc4ccc(C)c(Cl)c4)n3)CC2)cc1	XBP1 UPR activ 33 | XBP1 UPR conf 62
COc1cc(CNCc2ccncc2)cc(Br)c1OCc1ccccc1F	none (no result: Hep lipid drop)
N#Cc1cnn2c1nc(N1CCCCC1)c1ccccc12	XBP1 UPR activ 47 (no result: Hep lipid drop) | XBP1 UPR conf 41
COc1ccc(/C=N/NC(=O)c2cc3c(OC)ccc(OC)c3[nH]2)cc1O	XBP1 UPR activ 32 (no result: Hep lipid drop, CHOP inhibitor) | XBP1 UPR conf inactive
CCOC(=O)C1=C(C)N=c2s/c(=C\c3ccc(OCC(=O)O)cc3)c(=O)n2C1c1ccccc1OC (stereo not given)	none (no result: CHOP inhibitor)
O=[N+]([O-])c1ccccc1/C=C/C=N/n1c(-c2cc(-c3ccccc3)n[nH]2)n[nH]c1=S	XBP1 UPR activ 39 | XBP1 UPR conf inactive
CCC1(CCC(C)C)SC(N)=NC1=O (stereo not given)	none (no result: XBP1 UPR activ, Hep lipid drop, TMEM16A inh, UPR CHOP act, CHOP inhibitor)
Clc1ccccc1-c1ccc(/C=N/Nc2nncc(-c3ccccc3)n2)o1	XBP1 UPR activ 41 | XBP1 UPR conf inactive
CCNc1nc(C)c(CN(C(C)=O)c2ccccc2)nc1C#N	none
COc1ccc(-c2cc(C(=O)Nc3c(C)nn(Cc4ccc(Cl)cc4)c3C)no2)cc1	XBP1 UPR activ 49, CHOP inhibitor 81 | XBP1 UPR conf inactive
Cc1ccccc1OC(C)c1nc(-c2ccccc2)no1 (stereo not given)	none
C/C(=N/NC(=O)c1ccc(Cl)s1)c1ccc(NC(=O)COc2ccc(Cl)cc2)cc1	XBP1 UPR activ 37 | XBP1 UPR conf 53
CC(C)C[C@H](NC(=O)c1nc[nH]c1C(=O)N[C@@H](CC(C)C)C(=O)OC(C)(C)C)C(=O)OC(C)(C)C	XBP1 UPR activ 45 | XBP1 UPR conf inactive
Cc1ccc(C)c(S(=O)(=O)NCC(=O)Nc2sc3c(c2C(N)=O)CCC(C)C3)c1 (stereo not given)	XBP1 UPR activ 32 | XBP1 UPR conf inactive
Clc1ccc(OCCCCCN2CCCC2)c(Br)c1	none
O=C(CN1C(=O)CCSc2ccc(S(=O)(=O)N3CCOCC3)cc21)Nc1ccccc1Cl	none (no result: CHOP inhibitor)
